Most compounds without a hit are left out; they make up all but 2.4% or so of the library.
INS-1E GSIS act = GLuc luminescence reporter in INS-1E cells, primary screen for activators of glucose-dependent secretion of insulin; hit rate 0.61% among 370,000; activation, % at 16.6 µM; AID 743287, 2014; INS-1E GLuc reporter insulin secretion, 2-3 h;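 active = lowest replicate activation of at least 40%, so every replicate reaches that level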;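 note: 0% = median of neutral control wells and 100% = median of IBMX positive control wells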
dFosB activator = activators of delta FosB homodimer, primary screen, biochemical, fluorescence polarization, TAMRA-CDK5 oligo, single point. hit rate 0.99% among 340,000. purified delta FosB; percent of positive-control signal above neutral wells. Protein FosB (Mus musculus), P13346. activation, % at 25 µM;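 active = mean activation above about 17%, with every replicate also reaching it, limit read from the data, passing the limit was not always enough; inconclusive = only one of the two conditions met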
Rtt109 Vps75 = inhibitors of C. albicans Rtt109/Vps75 HAT, primary screen, biochemical, ThioGlo CoA-SH fluorescence, plate reader; Histone acetyltransferase RTT109 (Candida albicans (strain SC5314 / ATCC MYA-2876)), …; purified Rtt109/Vps75, 4 h; inhibition, % at 34.9 µM; hit rate 0.16% among 330,000;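 active = inhibition of at least 50% in every replicate; inconclusive = best replicate reaches 50% inhibition but some replicates fall short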
Target sequence (Q5AAJ8 whole entry, looked up): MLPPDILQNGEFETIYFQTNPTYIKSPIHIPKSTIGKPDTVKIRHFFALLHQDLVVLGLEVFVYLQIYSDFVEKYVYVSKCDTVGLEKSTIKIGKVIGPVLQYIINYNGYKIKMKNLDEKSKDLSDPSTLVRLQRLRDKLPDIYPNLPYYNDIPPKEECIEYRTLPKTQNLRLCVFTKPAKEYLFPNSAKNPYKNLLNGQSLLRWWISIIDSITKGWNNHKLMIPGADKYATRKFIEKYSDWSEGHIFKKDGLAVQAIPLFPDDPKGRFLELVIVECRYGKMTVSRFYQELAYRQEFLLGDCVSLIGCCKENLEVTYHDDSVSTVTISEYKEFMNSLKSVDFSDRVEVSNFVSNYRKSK
Cneo AK release = Cryptococcus neoformans cell lysis inducers, primary screen, AK release luminescence, single concentration; C. neoformans lysis, adenylate kinase release luminescence, 4 h; normalised: neutral wells 0, clomiphene wells 100; lysis activity, % at 15 µM; hit rate 0.2% among 360,000; AID 651654, 2012;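 active = mean lysis activity across replicates of at least 80%, whatever share of replicates individually reach that level; inactive = mean lysis activity below 80%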
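Material: C. neoformans cells | Amount: Yeast cell density of 5 × 10^6 cells/mL | Medium: Fresh YPD growth medium | Dosing: Single dose | Times: Static 4 h at 37 °C with compound, 1 h detection | Detection: AK luminescence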
Env fusion inh = inhibitors of HIV-1 Env-driven cell-cell fusion, primary screen, HeLa-JRFL effector, CEM21 target cells, luciferase. inhibition, % at 12.3 µM. hit rate 1.1% among 360,000;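 active = mean replicate inhibition score of at least 50 and every replicate individually at or above 50; inconclusive = only one of the two criteria met; inactive = mean below 50 and not all replicates reaching 50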;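 note: 0% = plate neutral controls and 100% = maraviroc near 300 nM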
miR122 inh = miR-122 Renilla sensor signal increase in Huh7, primary screen, miR-122 inhibitor project, cell-based, single point, plate reader; activation (reporter increase), % at 12.5 µM; hit rate 0.3% among 340,000; Huh7 miR-122 Renilla luciferase sensor, 48 h; neutral wells = 0, positive control = 100; AID 602342, 2012;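 active = mean replicate activation score at least 90 and every replicate individually at or above 90; inconclusive = only one of the two criteria met; inactive = neither criterion met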;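 note: higher luciferase means less miR-122 activity so hits act as miR-122 inhibitors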
The depositor's hits bear a star; i = inactive; ? = inconclusive; · = no result shown; [ ] = remark or other dose.

SMILES	INS-1E GSIS act	dFosB activator	Rtt109 Vps75	Cneo AK release	Env fusion inh	miR122 inh
CCOC(=O)N1CCN(C(=O)COc2cccc3c2CCN(Cc2ccc(F)cc2)C3=O)CC1	-14	-7	7	-1	57*	-7
CCOc1ccc(N(C)S(=O)(=O)c2ccc3[nH]cc(C(=O)NCCOC)c(=O)c3c2)cc1	66*	-25	-3	0	10	1
COc1ccc(C2=CC(=O)C=CC2=O)cc1	·	·	104*	-4	·	·
CN(C)C(=O)C[C@H]1C[C@@H]2c3cc(NS(=O)(=O)c4ccc(F)cc4)ccc3O[C@@H]2[C@@H](CO)O1	5	·	·	-11	90*[16.7 µM]	-5[16.7 µM]
CCOc1ccc(OCc2cccc(C(=O)N/N=C/c3cccnc3)c2)cc1	-1	6	1	-2	69*	-2
O=S(=O)(c1ccccc1)N1CCN(c2nnnn2-c2ccccc2)CC1	·	?	0	-1	0	-11
COc1ccc2c3c(n(C)c2c1)[C@H](CO)N(Cc1ccccc1)CC31CCN(C(=O)C2CC2)CC1	-13	·	·	·	·	·
CCOC(=O)c1c(-n2cnnn2)sc2c1CCCC2	60*	2	5	·	2	·
COc1ccc(S(=O)(=O)Nc2ccc3c(c2)C(=O)N([C@@H](C)CO)C[C@H](C)[C@H](CN(C)C(=O)NC(C)C)OCCCC[C@H](C)O3)cc1	-17	·	·	-5	93*[16.7 µM]	6[16.7 µM]
CC1=CC(=C(C#N)C#N)C=C(C)N1CCN1CCNCC1	12	19*	-5	·	-18	5
COc1cc(CNCc2ccncc2)cc(OC)c1OC	7	1	-2	4	-56	-1
C[C@H]1CN([C@@H](C)CO)S(=O)(=O)c2ccc(Br)cc2O[C@H]1CN(C)S(=O)(=O)c1ccc(F)cc1	-30	·	·	-2	63*[16.7 µM]	0[16.7 µM]
C[C@H]1CN([C@@H](C)CO)S(=O)(=O)c2ccc(C3=CCCCC3)cc2O[C@H]1CN(C)C(=O)C1CCCCC1	-34	·	·	7	22[16.7 µM]	-2[16.7 µM]
CC(=O)c1cccc(NC(=O)COC(=O)c2ccc(S(C)(=O)=O)c([N+](=O)[O-])c2)c1	48*	-2	-11	·	11	·
Cc1cc2nc(C(C)(C)C)cc(N)n2n1	2	4	0	0	18	-5
COC(=O)Nc1nnc(CC(=O)Nc2ccccc2C)s1	·	1	-34	1	-137	1
CO[C@H]1CN(C)C(=O)c2ccc(NC(C)=O)cc2OC[C@H](C)N(C(=O)CC2CC2)C[C@@H]1C	1	·	·	·	·	·
C[C@@H]1CN([C@H](C)CO)S(=O)(=O)c2ccc(C3=CCCC3)cc2O[C@@H]1CN(C)S(=O)(=O)c1ccc(F)cc1	6	·	·	-1	50[16.7 µM]	3[16.7 µM]
COc1ccc(NC(=O)NCCCN2CCN(c3ccccc3F)CC2)cc1	-4	0	0	2	5	-1
CC(C)NC(=O)Nc1ccc2c(c1)C(=O)N([C@H](C)CO)C[C@@H](C)[C@@H](CN(C)Cc1ccncc1)OCCCC[C@H](C)O2	·	·	·	2	1[16.7 µM]	4[16.7 µM]
C[C@H](CO)N1C[C@H](C)[C@@H](CN(C)C(=O)Nc2ccc(F)cc2)Oc2c(NS(=O)(=O)c3ccccc3)cccc2C1=O	-4	·	·	102*	·	128*[16.7 µM]
COc1ccc(S(=O)(=O)Nc2ccc3c(c2)CC(=O)N([C@H](C)CO)C[C@H](C)[C@H](CN(C)S(=O)(=O)c2c(C)noc2C)O3)cc1	-2	·	·	53	57*[16.7 µM]	3[16.7 µM]
COC(=O)C[C@H]1CC[C@@H]2[C@@H](COc3ccc(NC(=O)Nc4ccc(C)cc4)cc3C(=O)N2C)O1	-3	·	·	0	15[16.7 µM]	7[16.7 µM]
C[C@@H]1CN([C@H](C)CO)C(=O)c2cccc(NS(=O)(=O)c3cn(C)cn3)c2O[C@H]1CN(C)C(=O)Nc1ccc(F)cc1	-5	·	·	-55	73*[16.7 µM]	14[16.7 µM]
CCS(=O)(=O)NCC[C@H]1CC[C@H](NC(=O)Cc2ccccn2)[C@@H](CO)O1	3	·	·	48	16[16.7 µM]	-2[16.7 µM]
O=C(NC1CCCCC1)N[C@@H]1C=C[C@@H](CC(=O)N2CCOCC2)O[C@@H]1CO	14	·	·	-2	·	·
Cc1noc(C)c1S(=O)(=O)N(C)C[C@@H]1Oc2ccc(NC(=O)NC3CCCCC3)cc2CC(=O)N([C@H](C)CO)C[C@@H]1C	-9	·	·	2	78*[16.7 µM]	-1[16.7 µM]
